# In the library only some 2% were active in any assay of this set; here they are far more common.
# ARNT-TACC3 inh: disruptors of human ARNT/TACC3 interaction; inhibition, % at 9.99 µM; AlphaScreen His-ARNT PAS-B/GST-TACC3 binding, luminescence; TACC3 fragment carries E629A point mutation; Q9Y6A5; hit rate 0.66% among 390,000;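 active = mean inhibition of replicates at least 50% and at least half of replicates each reaching 50%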;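 also: 0% = complete ARNT plus TACC3 wells and 100% = ARNT alone without TACC3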
# AI-2 QS mod: Vibrio harveyi AI-2 quorum sensing modulation; Vibrio harveyi JMH597 AI-2 luminescence/OD600 ratio, 9 h; active compounds read low; strain lacks LuxN and CqsS sensors; 0 = neutral-control median; activity change, % at 7.5 µM; hit rate 0.4% among 300,000; AID 2094; in the data active = activity change below about -75%, passing the limit was not always enough;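 also: luminescence divided by OD600 gain over 9 h not by final OD600 alone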
# HIF activator: HIF pathway transcriptional activation; activation, % at 7.5 µM (by protocol); hit rate 0.32% among 300,000; AID 1910; U2OS HRE-luciferase reporter, luminescence; normalized: DMSO 0%, desferrioxamine 100%;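 active = mean activation of at least 10% of the iron chelator positive control signal, with at least half of replicates also reaching 10%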
# T cruzi inh: blocks replication of Trypanosoma cruzi. AID 1885. inhibition, % (no concentration beside the values). T. cruzi beta-gal in NIH3T3, luminescence, 90 h. hit rate 1.4% among 300,000;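 active = mean inhibition across valid replicates above about 55%, limit read from the data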;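 also: signal also drops with host cell toxicity which is not excluded here; 0% = plate median of DMSO wells and 100% = zero luminescence signal; higher percent means less beta-gal luminescence so fewer parasites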
#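 Incubation – ≥90 h infection period, 3 h prior cell attachment · System – NIH/3T3 fibroblasts plus reporter T. cruzi · Doses – compound pinned at 50 nL/well, DMSO · Read-out basis – percent inhibition of parasite-derived β-gal signal · Signal – luminescent β-galactosidase signal after 60 min lysis · Also added – 5000 T. cruzi trypomastigotes/well · Medium – Low-serum DMEM with 2% FBS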
# ARNT Alpha ctr-1: interferes with AlphaScreen signal, flagging false ARNT-TACC3 hits; shares compounds with ARNT-TACC3 inh; His-ARNT PASB-GST AlphaScreen artifact counter-screen, luminescence; AC50, µM (series often up to 68 µM), for inactives: at the highest dose activity change, negative = signal decrease; hit rate 50% among 1,200;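 active = every separate test run was called active for a drop in luminescence, with AC50 within twice the top valid dose, actives reach about 71 µM in these data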
# ARNT Alpha ctr-2: counter-screen for ARNT-TACC3 inhibitors: AlphaScreen artifacts. Dual-tagged His-ARNT PASB-GST AlphaScreen artifact counter-screen. shares compounds with ARNT-TACC3 inh. AC50, µM. hit rate 70% among 45. AID 720564;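 active = luminescence drop, with half-maximal potency fitted within twice the sample's top valid dose, cut at about 70 µM in these data; inactive = the rest, including signal moving the wrong way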
# Active calls of the source: *; i = inactive; nt = not tested or not shown; + = active, no number; [ ] = another dose, or the depositor's remark.
SMILES,ARNT-TACC3 inh,AI-2 QS mod,HIF activator,T cruzi inh,ARNT Alpha ctr-1,others
CCCC(c1nnnn1CS(=O)(=O)c1ccc(C)cc1)N1CCN(c2ccccc2)CC1 (stereo not given),-2,35,0,16,nt,
COc1ccccc1C(=O)C1CCCN(Cc2ccc3c(c2)OCCO3)C1 (stereo not given),6,3,-1,46,nt,
C[C@@H]1CN([C@@H](C)CO)C(=O)Cc2cc(NC(=O)Nc3ccc4c(c3)OCO4)ccc2O[C@H]1CN(C)CC1CCCCC1,15,nt,nt,nt,nt,
O=C(N/N=C/c1ccc(Br)s1)c1ccccc1[N+](=O)[O-],28,26,-1,7,nt,
Cc1cccc(CN2CCC(C(=O)Nc3cccc(-c4cccc(F)c4)c3)CC2)n1,4,-14,-1,12,nt,
CN(CCNC(=O)c1cn(C)c2ccc(S(=O)(=O)N(C)C)cc2c1=O)CCc1ccccc1,-2,-7,0,12,nt,
Cc1ccc(Nc2nc(-c3ccccn3)nnc2-c2ccccc2)cn1,nt,nt,nt,nt,0.42µM*,
C[C@H](CO)N1C[C@H](C)[C@H](CN(C)C(=O)Nc2cccc3ccccc23)Oc2c(NC(=O)C3CCCCC3)cccc2C1=O,0,nt,nt,nt,nt,
Cc1cc(F)ccc1NS(=O)(=O)c1cccc2nsnc12,+,-10,2,-1,-3%,
CN1CCN(S(=O)(=O)c2cccc(C(=O)Nc3sccc3C(N)=O)c2)CC1,46*,nt,nt,nt,44µM*,
CNC[C@@H]1Oc2c(NC(=O)Nc3c(C)noc3C)cccc2C(=O)N([C@H](C)CO)C[C@@H]1C,-7,nt,nt,nt,nt,
COc1ccc(NC(=O)N(C)C[C@@H]2OCCCC[C@@H](C)Oc3ccc(NC(=O)Nc4ccc(F)cc4)cc3C(=O)N([C@@H](C)CO)C[C@H]2C)cc1,-6,nt,nt,nt,nt,
COC(=O)N(C)C[C@H]1OCc2ccccc2-c2c(n(C)c3ccccc23)C(=O)N([C@@H](C)CO)C[C@H]1C,8,nt,nt,nt,nt,
c1ccc(-c2cnc(Nc3nc(-c4ccccn4)nnc3-c3ccccc3)s2)cc1,nt,nt,nt,nt,2.6µM*,
C/C=C/c1ccc2c(c1)O[C@H](CN(C)S(=O)(=O)c1ccc(C)cc1)[C@H](C)CN([C@H](C)CO)S2(=O)=O,2,nt,nt,nt,nt,
COc1ccc(-c2nc(CN3CCC(C(=O)NC4CCCc5ccccc54)CC3)c(C)o2)cc1OC (stereo not given),56*,nt,nt,nt,-10%,
O=C(Cc1ccccc1)NCC(=O)N/N=C/c1ccc([N+](=O)[O-])s1,4,18,-2,49,nt,
O=C(NC[C@@H]1[C@H](c2ccccc2)[C@H](CO)N1Cc1ccccn1)C1CCCC1,53*,nt,nt,nt,-25%[42 µM],
COc1cc2nc(N3CCNCC3)nc(N)c2cc1OC,31,20,0,32,nt,
Cc1ccc(S(=O)(=O)Nc2ccc3c(c2)C(=O)N([C@@H](C)CO)C[C@@H](C)[C@H](CN(C)S(C)(=O)=O)OCCCC[C@@H](C)O3)cc1,-1,nt,nt,nt,nt,
Cc1cccc(C)c1Nc1c(-c2ccccn2)nc2ccccn12,65*,25,28*,61*,18µM*,
CSc1ccc(-c2nnc(NC(=O)c3ccc(S(=O)(=O)N4CCC(C)CC4)cc3)o2)cc1,nt,nt,nt,nt,nt,ARNT Alpha ctr-2=59*
Oc1c(Cl)cc(CN2CCOCC2)c2cccnc12,71*,nt,nt,nt,7.3µM*,
COc1ccc(C#Cc2ccc3c(c2)[C@@H]2[C@@H](CCN2S(=O)(=O)c2ccccc2C)[C@@H](CO)N3)cc1,0,nt,nt,nt,nt,
C[C@H](CO)N1C[C@H](C)[C@@H](CN(C)S(=O)(=O)c2ccc(Cl)cc2)Oc2c(NC(=O)Nc3cccc4ccccc34)cccc2C1=O,52*,nt,nt,nt,24µM*,
SMILES,ARNT-TACC3 inh,AI-2 QS mod,HIF activator,T cruzi inh,ARNT Alpha ctr-1,others
COCC(=O)N(C)C[C@@H]1Oc2cc(C3=CCCCC3)ccc2S(=O)(=O)N([C@@H](C)CO)C[C@@H]1C,-2,nt,nt,nt,nt,
Cc1nn(-c2ccccc2)c(N2CCCC2)c1/C=N/NC(=O)c1ccccc1O,-30,24,0,-9,nt,
Cc1ccc(C)c(CSc2ccc3nnc(-c4ccccn4)n3n2)c1,55*,18,0,22,-11%,
O=c1oc2c3c4c(cc2s1)CCCN4CCC3,+,7,0,12,44µM*,
CCCC(=O)NC(c1ccc(N(C)C)cc1)c1ccc2cccnc2c1O (stereo not given),60*,-90*,48*,59*,18µM*,
Cc1noc(C)c1NC(=O)N(C)C[C@@H]1Oc2ncc(C#CC3CC3)cc2C(=O)N([C@H](C)CO)C[C@H]1C,-7,nt,nt,nt,nt,
Cc1ccc(C(=O)N/N=C\c2ccc(Br)o2)o1,-3,10,0,10,nt,
O=S(=O)(N[C@@H]1CC[C@@H](CCn2cc(-c3ccc(F)cc3)nn2)O[C@H]1CO)c1ccccc1F,-3,nt,nt,nt,nt,
Cc1ccc(C2=CSC3=NS(=O)(=O)CCN23)cc1,50*,15,0,-6,-8%,
O=C1C=C(O)c2cccc(O)c2C1=O,52*,nt,nt,nt,-8%,
COc1ccc(C(=O)C2CCCN(Cc3cc(C)c(O)c(C)c3)C2)c(OC)c1 (stereo not given),4,9,-1,27,nt,
Cc1cc(C)nc(NC(=O)c2ccc([N+](=O)[O-])o2)n1,-16,61,0,19,nt,
Cc1cc(C)c(OCCOCCN(C)C)c(Br)c1,-5,6,0,42,nt,
C[C@@H]1CN([C@@H](C)CO)C(=O)c2cc(NC(=O)CCC(F)(F)F)ccc2O[C@@H](C)CCCCO[C@H]1CN(C)C(=O)C1CCCCC1,-2,nt,nt,nt,nt,
COc1cccc(-c2ccc3n(c2=O)C[C@H]2[C@H](CO)[C@@H](C(=O)N(C)C)[C@@H]3N2CC2CC2)c1,-7,nt,nt,nt,nt,
CCC(=O)N1[C@@H]2CN(S(=O)(=O)c3ccc(F)cc3)c3ccccc3[C@@H]2[C@@H]1CO,1,nt,nt,nt,nt,
O=C(Nc1cccc(Cl)c1)O/N=C\c1ccncc1,-1,-7,nt,-3,nt,
O=C(N[C@H]1CC[C@H](CCNC(=O)C2CCC2)O[C@@H]1CO)c1ccccn1,-4,nt,nt,nt,nt,
Cc1ccc(C(=O)Nc2nc(-c3ccccc3)cs2)o1,nt,nt,nt,nt,nt,ARNT Alpha ctr-2=i
Oc1ccc(Cn2ccnc2)c2cccnc12,58*,17,0,25,6.2µM*,
O=C(C1CCCC1)N1C[C@@H]2[C@H](c3ccccc31)[C@H](CO)N2C(=O)Cc1ccccn1,51*,nt,nt,nt,-12%[42 µM],
Nc1cc2cccnc2cc1Cl,53*,nt,nt,nt,-13%,
C[C@@H]1CN([C@H](C)CO)C(=O)c2cccc(NS(C)(=O)=O)c2O[C@H]1CN(C)Cc1ccc(C(=O)O)cc1,-8,nt,nt,nt,nt,
CO[C@H]1CN(C)C(=O)c2ccc(NS(=O)(=O)c3ccc(-c4ccccc4)cc3)cc2OC[C@H](C)NC[C@H]1C,3,nt,nt,nt,nt,
COc1ccc(OC)c(-c2cc(C(=O)N3CCN(c4ncccn4)CC3)c3ccccc3n2)c1,51*,26,0,-12,-37%,
SMILES,ARNT-TACC3 inh,AI-2 QS mod,HIF activator,T cruzi inh,ARNT Alpha ctr-1,others
O=C(COc1ccc([N+](=O)[O-])cc1)Nc1nc(-c2ccccn2)cs1,63*,-21,1,61*,48µM*,
Cc1cccc(Oc2nc(-c3ccccn3)nc3ccccc23)c1,65*,4,3,-3,-18%,
CC(C)Cc1nnc(NC(=O)c2cccc(S(=O)(=O)N3CCOCC3)c2)s1,nt,nt,nt,nt,nt,ARNT Alpha ctr-2=i
Nc1nnc2c(n1)CCCC2,55*,11,0,-5,-10%,
c1ccc(-c2nnc(-c3ccccn3)nc2NCC2CC2)cc1,nt,nt,nt,nt,1µM*,
CO[C@H]1CN(C)C(=O)c2ccc(NC(=O)Cc3ccccc3)cc2OC[C@@H](C)NC[C@H]1C,-2,nt,nt,nt,nt,

# Assay outcomes: PubChem BioAssay, Broad Institute
